Assay results from ChEMBL document CHEMBL1123247, “Nucleoside conjugates. 7. Synthesis and antitumor activity of 1-beta-D-arabinofuranosylcytosine conjugates of ether lipids” (J Med Chem, 1986).

What was measured:
[1] = system: L1210; test: Antitumor activity against ic implanted L1210 lymphoid leukemia in mice expressed as active dose range (1,5,9qd treatment schedule) required to produce increase in life span by >25% was determined; Range 67-133; type: functional, Mus musculus
Method in brief: (§1)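 DBA/2J mice, groups of 6 (26-32 g), got 1 × 10^5 L1210 cells ic on day 0. Dosing was ip starting 24 h later, as a sonicated solution or suspension in 0.9% NaCl with 0.5% Tween-80, over a wide dose range. Mice were followed daily until death. Median survival T/C was taken from survivors per NCI protocols, and ILS = (T/C − 1) × 100. Active range means doses giving ILS ≥25%; optimal dose means greatest ILS.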

[2] = system: L1210; test: Antitumor activity was determined against the ic implanted L1210 lymphoid leukemia in mice by percent increase in life span at 80 mg/kg (1-5qd treatment schedule) dosage; type: functional, Mus musculus; method in brief: as §1
[3] = system: P388; test: Antitumor activity was determined against the ip implanted P388 leukemia in mice by range in survival days at 133 mg/kg (treatment of 1,5,9qd schedule) dosage; Range is 31->45; type: functional, Mus musculus; conditions: route intraperitoneal
[4] = system: L1210; test: Antitumor activity was determined against the ip implanted L1210 leukemia in mice by percent increase in life span at 40 mg/kg (treatment of 1-5qd schedule) dosage; type: functional, Mus musculus; conditions: route intraperitoneal
Method in brief: (§2)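 DBA/2J mice in groups of 6 (wt 23-28 g) were inoculated ip with 1×10^6 L1210 cells on day 0. Dosing was ip from 24 h, in 0.9% NaCl with 0.5% Tween-80 (conjugates sonicated), across a range of doses. Mice were observed daily until death or 45 days. Median T/C was computed from survivors per NCI protocols, and ILS = (T/C − 1)×100.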

[5] = system: P388; test: Antitumor activity was determined against the ip implanted P388 leukemia in mice by 45-day survivors in mice at 60 mg/kg (treatment of 1-5qd schedule) dosage; type: functional, Mus musculus; conditions: route intraperitoneal
Method in brief: (§3)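 DBA/2J mice, 23-33 g, in groups of 6, were inoculated ip with 1×10^6 P388 cells on day 0. Dosing was ip from 24 h on the stated schedules, in 0.9% NaCl with 0.5% Tween-80 (sonicated solution or suspension). Survival was followed daily until death or 45 days. Median T/C was calculated from survivors per NCI protocols, with ILS = (T/C − 1) × 100.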

[6] = system: L1210; test: Antitumor activity against ip implanted L1210 leukemia in mice expressed as active dose range (1 qd treatment schedule) required to produce increase in life span by >25% was determined; Range is 300-400; type: functional, Mus musculus
Method in brief: (§4)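 DBA/2J mice, groups of 6 (23-28 g), were inoculated ip with 1 × 10^6 L1210 cells on day 0. Dosing was ip from 24 h, in 0.9% NaCl with 0.5% Tween-80 (sonicated solution or suspension). Mice were observed daily until death or day 45. Median survival T/C followed NCI protocols, and ILS = (T/C − 1) × 100. Active range means doses giving ILS ≥25%; optimal dose means greatest ILS.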

[7] = system: L1210 (mouse); test: Antitumor activity was determined against the ic implanted L1210 lymphoid leukemia in mice by change in […] at 500 mg/kg (treatment of 1qd schedule) dosage
[8] = system: L1210; test: Antitumor activity was determined against the ic implanted L1210 lymphoid leukemia in mice by range in survival days at 100 mg/kg (treatment of 1-5qd schedule) dosage; Range is 21-24; type: functional, Mus musculus
[9] = system: P388; test: Antitumor activity was determined against the ip implanted P388 leukemia in mice by percent median survival rate (treated/control) at 133 mg/kg (treatment of 1,5,9qd schedule) dosage; Range is >45.0/11.0; conditions: route intraperitoneal
[10] = system: L1210; test: Antitumor activity was determined against the ic implanted L1210 lymphoid leukemia in mice by change in […] at 167 mg/kg (treatment of 1, 5, 9qd schedule) dosage; type: functional, Mus musculus
Method in brief: (§5)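 DBA/2J mice, 6 per group (wt 26-32 g), inoculated ic with 1×10^5 L1210 cells on day 0. Dosing ip began 24 h after inoculation, with a sonicated solution or suspension in 0.9% NaCl containing 0.5% Tween-80, given over a range of doses. Animals were followed daily until death. Body weight change, median survival T/C, and %ILS = (T/C − 1) × 100 were computed from survivors per NCI protocols.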

[11] = system: L1210; test: Antitumor activity was determined against the ip implanted L1210 leukemia in mice by percent increase in life span at 80 mg/kg (treatment of 1-5qd schedule) dosage; type: functional, Mus musculus; conditions: route intraperitoneal; method in brief: as §2
[12] = system: L1210; test: Antitumor activity was determined against the ic implanted L1210 lymphoid leukemia in mice by percent increase in life span at 100 mg/kg (treatment of 1-5qd schedule) dosage; type: functional, Mus musculus; method in brief: as §1
[13] = system: P388; test: Antitumor activity was determined against the ip implanted P388 leukemia in mice by change in […] at 133 mg/kg (treatment of 1qd schedule) dosage; type: functional, Mus musculus; conditions: dose 300 mg/kg; route intraperitoneal; in the assay text read “300 mg/kg” for “133 mg/kg”
Method in brief: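 P388 leukemia, 1×10^6 cells implanted ip on day 0 into DBA/2J mice, groups of 6 (wt 23-33 g). Dosing ip started 24 h post-inoculation, vehicle 0.9% NaCl containing 0.5% Tween-80. Animals were observed daily until death or 45 days. Outputs were weight change, median survival T/C from survivors per NCI protocols, and %ILS = (T/C − 1) × 100.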

[14] = system: P388; test: Antitumor activity was determined against the ip implanted P388 leukemia in mice by percent increase in life span at 67 mg/kg (treatment of 1,5,9qd schedule) dosage; type: functional, Mus musculus; conditions: route intraperitoneal
[15] = system: P388; test: Antitumor activity was determined against the ip implanted P388 leukemia in mice by percent median survival rate (treated/control) at 67 mg/kg (treatment of 1,5,9qd schedule) dosage; 25.5/11.0; type: functional, Mus musculus; conditions: route intraperitoneal
[16] = system: L1210; test: Antitumor activity against ip implanted L1210 leukemia in mice expressed as active dose range (1 qd treatment schedule) required to produce increase in life span by >25% was determined; Range is 300-500; type: functional, Mus musculus; method in brief: as §4
[17] = system: P388; test: Antitumor activity was determined against the ip implanted P388 leukemia in mice by 45-day survivors in mice at 200 mg/kg (treatment of 1-5qd schedule) dosage; type: functional, Mus musculus; conditions: route intraperitoneal; method in brief: as §3
[18] = system: L1210; test: Antitumor activity was determined against the ic implanted L1210 lymphoid leukemia in mice by change in […] at 100 mg/kg (treatment of 1-9qd schedule) dosage; type: functional, Mus musculus; method in brief: as §5
[19] = system: L1210; test: Antitumor activity was determined against the ic implanted L1210 lymphoid leukemia in mice by percent increase in life span at 100 mg/kg (treatment of 1-9qd schedule) dosage; type: functional, Mus musculus; method in brief: as §1
[20] = system: Glioblastoma cell line; test: Compound was tested for the inhibition of glioblastoma; type: functional, cell-based; conditions: Homo sapiens
Method in brief: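 Human leukemia and solid tumor cells in culture were exposed to compound for 48 h. Viability was scored by trypan blue dye exclusion. IC50 (50% inhibition) was estimated from response curves of three separate experiments.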

[21] = system: P388; test: Antitumor activity was determined against the ip implanted P388 leukemia in mice by percent increase in life span at 200 mg/kg (treatment of 1-5qd schedule) dosage; type: functional, Mus musculus; conditions: route intraperitoneal; method in brief: as §3

Structure (SMILES): CCCCCCCCCCCCCCCC(=O)OC[C@H](COP(=O)(O)OP(=O)(O)OC[C@H]1O[C@@H](n2ccc(N)nc2=O)[C@@H](O)[C@@H]1O)OC(=O)CCCCCCCCCCCCCCC
- Active dose range [1]: 67 mg/kg/day
- ILS [2]: 175
- Range [3]: 31
- ILS [4]: 275

Structure (SMILES): CCCCCCCCCCCCCCCCOCC(COP(=O)(O)OP(=O)(O)OC[C@H]1O[C@@H](n2ccc(N)nc2=O)[C@@H](O)[C@@H]1O)OC(=O)CCCCCCCCCCCCCCC (mixture of isomers)
- Survivors [5]: 6
- Active dose range [6]: 300 mg/kg/day
- Weight change [7]: -2.07 g mouse-1
- Range [8]: 21
- T/C [9]: >45%
- Weight change [10]: -1.15 g mouse-1
- ILS [11]: 264
- ILS [12]: 214
- Weight change [13]: -1.51 g mouse-1

Structure (SMILES): CCCCCCCCCCCCCCCCCCOCC(COP(=O)(O)OP(=O)(O)OC[C@H]1O[C@@H](n2ccc(N)nc2=O)[C@@H](O)[C@@H]1O)OC(=O)CCCCCCCCCCCCCCC (mixture of isomers)
- ILS [14]: 132
- T/C [15]: 25.5%
- Active dose range [16]: 300 mg/kg/day

Structure (SMILES): Nc1ccn([C@@H]2O[C@H](CO)[C@@H](O)[C@@H]2O)c(=O)n1 [CYTARABINE]
- Survivors [17]: 0
- Weight change [18]: -5.8
- ILS [19]: 100
- IC50 [20]: > 100 µM
- ILS [21]: 109
